These results are taken from ChEMBL document CHEMBL1240446, “Synthesis and biological activities of novel amine-derived bis-azoles as potential antibacterial and antifungal agents” (2010).

In brackets after ≈: the same amount, converted by molar mass.

The term MIC denotes the smallest concentration in the dilution series that meets the test's criterion for growth inhibition. A lower MIC goes with inhibition by little substance.

Holding throughout (type): functional
One experiment deals with Candida albicans. In words: Antifungal activity against Candida albicans ATCC 76615 after 24 hrs by micro-broth dilution method. As to conditions: ATCC 76615, 24 h. An outline of the steps: (§1)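 Broth microdilution per NCCLS. Spore suspension in sterile distilled water, taken from 1-day-old cultures on Sabouraud agar, final 1–5×10^3 spores/mL. Compounds diluted from stocks in RPMI 1640 to eleven concentrations, 0.25–256 µg/mL. Incubation 35 °C, 24 h. Growth scored visually and spectrophotometrically. MIC is the lowest concentration arresting fungal growth.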
For orientation: Broth dilution looks for growth in wells or tubes with falling amounts of substance.

The test system of experiment [1] is Staphylococcus aureus. Briefly: Antibacterial activity against Staphylococcus aureus ATCC 29213 after 24 hrs by micro-broth dilution method. Particulars: ATCC 29213, 24 h. An outline of the steps: (§2)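 Broth microdilution per NCCLS in Mueller-Hinton broth. Inoculum adjusted in sterile saline to 1×10^4–1×10^5 CFU. Compounds taken from DMSO stocks and serially diluted two-fold to final 256–0.25 µg/mL (11 levels). Incubation 37 °C, 24 h, with a DMSO solvent control. Growth read visually and spectrophotometrically. MIC is the lowest concentration that arrests growth.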

The next experiment concerns Pseudomonas aeruginosa. Briefly: Antibacterial activity against Pseudomonas aeruginosa ATCC 27853 after 24 hrs by micro-broth dilution method. As to conditions: ATCC 27853, 24 h. An outline of the steps:
(§3)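 MIC by broth microdilution following NCCLS methods. Inoculum adjusted in sterile saline to 1×10^4–1×10^5 CFU. Compounds from DMSO stocks, two-fold serial dilutions in Mueller-Hinton broth at 256 down to 0.25 µg/mL. Incubation 37 °C, 24 h. DMSO solvent control at matching dilutions. Growth read visually and spectrophotometrically. MIC is the lowest concentration arresting growth.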

The next experiment concerns Bacillus subtilis. In words: Antibacterial activity against Bacillus subtilis ATCC 21216 after 24 hrs by micro-broth dilution method. As to conditions: ATCC 21216, 24 h. An outline of the steps:
as §3

Another experiment deals with Aspergillus fumigatus. In words: Antifungal activity against Aspergillus fumigatus ATCC 96918 after 24 hrs by micro-broth dilution method. Particulars: ATCC 96918, 24 h. An outline of the steps:
as §1

The subject of a further experiment is Bacillus. In words: Antibacterial activity against Bacillus proteus ATCC 13315 after 24 hrs by micro-broth dilution method. Particulars: ATCC 13315, 24 h. An outline of the steps:
as §3

The test system of experiment [2] is Staphylococcus aureus. Briefly: Antibacterial activity against methicillin-resistant Staphylococcus aureus N315 after 24 hrs by micro-broth dilution method. As to conditions: N315, 24 h. An outline of the steps: as §2
Another experiment concerns Escherichia coli. Briefly: Antibacterial activity against Escherichia coli ATCC 25922 after 24 hrs by micro-broth dilution method. Particulars: ATCC 25922, 24 h. An outline of the steps:
as §3

For the compound `Cl.Clc1ccc(CN(CCn2ccnc2)CCn2ccnc2)cc1Cl`, the MIC against Candida albicans is above 256 mg/L; against Staphylococcus aureus [1] it was 4 mg/L; against Pseudomonas aeruginosa, 32 mg/L; against Bacillus subtilis it was 4 mg/L; in the experiment with Aspergillus fumigatus, 32 mg/L; with Bacillus, 16 mg/L. Further, the MIC came to 8 mg/L against Staphylococcus aureus [2] and 4 mg/L against Escherichia coli.

As to `Cl.Clc1ccc(CN(CCn2cncn2)CCn2cncn2)c(Cl)c1`, the MIC worked out at 0.25 mg/L against Candida albicans; 16 mg/L in the experiment on Staphylococcus aureus [1]; 16 mg/L with Pseudomonas aeruginosa; 128 mg/L with Bacillus subtilis; 128 mg/L in the experiment on Aspergillus fumigatus; 4 mg/L in the experiment on Bacillus. The MIC against Staphylococcus aureus [2] came to 128 mg/L; in the experiment with Escherichia coli it was 32 mg/L.

Take `Cl.Clc1ccc(CN(CCn2ccnc2)CCn2ccnc2)c(Cl)c1`: the MIC in the experiment with Candida albicans is 64 mg/L; in the experiment with Staphylococcus aureus [1], 4 mg/L; against Pseudomonas aeruginosa, 4 mg/L; in the experiment on Bacillus subtilis, 8 mg/L; against Aspergillus fumigatus, above 256 mg/L; in the experiment with Bacillus, 32 mg/L. In addition, the MIC amounted to 8 mg/L against Staphylococcus aureus [2] and 16 mg/L against Escherichia coli.

Regarding `Clc1ccc(CN(CCn2cncn2)CCn2cncn2)cc1Cl`, the MIC was above 256 mg/L in the experiment with Candida albicans; 64 mg/L (≈ 175 µM) in the experiment on Staphylococcus aureus [1]; 64 mg/L (≈ 175 µM) in the experiment on Pseudomonas aeruginosa; 32 mg/L (≈ 87.4 µM) in the experiment on Bacillus subtilis; above 256 mg/L in the experiment on Aspergillus fumigatus; 0.5 mg/L (≈ 1.37 µM) against Bacillus. Further, the values for the MIC in the experiment with Staphylococcus aureus [2] and against Escherichia coli were 256 mg/L (≈ 699 µM) and 32 mg/L (≈ 87.4 µM), respectively.

For `OCCN(CCO)Cc1ccc(Cl)c(Cl)c1`, the MIC with Candida albicans is above 256 mg/L; against Staphylococcus aureus [1], 256 mg/L (≈ 969 µM); against Pseudomonas aeruginosa, above 256 mg/L; with Bacillus subtilis, 128 mg/L (≈ 485 µM); against Aspergillus fumigatus, above 256 mg/L; in the experiment on Bacillus, 128 mg/L (≈ 485 µM). The figures for the MIC against Staphylococcus aureus [2] and in the experiment on Escherichia coli were above 256 mg/L and 128 mg/L (≈ 485 µM), respectively.

On to `Clc1ccc(CN(CCn2cnc3ccccc32)CCn2cnc3ccccc32)c(Cl)c1`, for which the MIC was above 256 mg/L against Candida albicans; 32 mg/L (≈ 68.9 µM) against Staphylococcus aureus [1]; 32 mg/L (≈ 68.9 µM) against Pseudomonas aeruginosa; 32 mg/L (≈ 68.9 µM) in the experiment on Bacillus subtilis; above 256 mg/L with Aspergillus fumigatus; 32 mg/L (≈ 68.9 µM) with Bacillus. Besides, the MIC against Staphylococcus aureus [2] was determined as 64 mg/L (≈ 138 µM); with Escherichia coli it was 128 mg/L (≈ 276 µM).

For `Clc1ccc(CN(CCn2cncn2)CCn2cncn2)c(Cl)c1`, the MIC against Candida albicans was 0.25 mg/L (≈ 0.683 µM); with Staphylococcus aureus [1], 64 mg/L (≈ 175 µM); against Pseudomonas aeruginosa it was 32 mg/L (≈ 87.4 µM); against Bacillus subtilis it was above 256 mg/L; against Aspergillus fumigatus, above 256 mg/L; with Bacillus, 16 mg/L (≈ 43.7 µM). In addition, the MIC in the experiment with Staphylococcus aureus [2] was 256 mg/L (≈ 699 µM); in the experiment with Escherichia coli, 64 mg/L (≈ 175 µM).

Turning to `Fc1ccc(CN(CCn2cnc3ccccc32)CCn2cnc3ccccc32)c(F)c1.O=[N+]([O-])O`, the MIC against Candida albicans was above 256 mg/L; against Staphylococcus aureus [1], 128 mg/L; against Pseudomonas aeruginosa it was above 256 mg/L; with Bacillus subtilis, above 256 mg/L; against Aspergillus fumigatus, above 256 mg/L; against Bacillus, 128 mg/L. The figures for the MIC in the experiment on Staphylococcus aureus [2] and in the experiment with Escherichia coli were 256 mg/L and above 256 mg/L, respectively.

As to `Cl.Fc1ccc(CN(CCn2cnc3ccccc32)CCn2cnc3ccccc32)c(F)c1`, the MIC with Candida albicans was above 256 mg/L; against Staphylococcus aureus [1], 32 mg/L; in the experiment with Pseudomonas aeruginosa, above 256 mg/L; in the experiment on Bacillus subtilis it was above 256 mg/L; with Aspergillus fumigatus, above 256 mg/L; with Bacillus it was 64 mg/L. Further, the minimal inhibitory concentration (MIC) in the experiment with Staphylococcus aureus [2] is 128 mg/L; in the experiment with Escherichia coli it was above 256 mg/L.

On to `CCn1cc(C(=O)O)c(=O)c2cc(F)c(N3CCNCC3)cc21` [NORFLOXACIN], for which the MIC in the experiment on Staphylococcus aureus [1] turned out to be 0.25 mg/L (≈ 0.783 µM); against Pseudomonas aeruginosa, 2 mg/L (≈ 6.26 µM); against Bacillus subtilis, 1 mg/L (≈ 3.13 µM); in the experiment with Bacillus, 1 mg/L (≈ 3.13 µM); with Staphylococcus aureus [2] it was 0.25 mg/L (≈ 0.783 µM); in the experiment on Escherichia coli, 0.5 mg/L (≈ 1.57 µM).

Turning to `O=C(N[C@H](CO)[C@H](O)c1ccc([N+](=O)[O-])cc1)C(Cl)Cl` [CHLORAMPHENICOL], the MIC with Staphylococcus aureus [1] amounted to 8 mg/L (≈ 24.8 µM); against Pseudomonas aeruginosa, 64 mg/L (≈ 198 µM); in the experiment on Bacillus subtilis, 8 mg/L (≈ 24.8 µM); with Bacillus, 8 mg/L (≈ 24.8 µM); against Staphylococcus aureus [2], 16 mg/L (≈ 49.5 µM); in the experiment with Escherichia coli, 8 mg/L (≈ 24.8 µM).

Turning to `OC(Cn1cncn1)(Cn1cncn1)c1ccc(F)cc1F` [FLUCONAZOLE], the MIC with Candida albicans was determined as 0.5 mg/L (≈ 1.63 µM); against Aspergillus fumigatus, 256 mg/L (≈ 836 µM).
